Results from ChEMBL document CHEMBL3853294, “Design, synthesis and biological evaluation of novel HSP70 inhibitors: N, N'-disubstituted thiourea derivatives” (Eur J Med Chem, 2016).

Columns and labels:
[1] = Growth inhibition of human BT474 cells at 10 uM after 72 hrs by cell titer-glo based luminescence assay; design: species or system BT-474; conditions: read-out: GI
How it was run: (§1)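 Cells were trypsinised and seeded at 5000 cells/well, then cultured 24 h at 37 °C. Compound was added at 10 µM, alone or with 1 µM lapatinib, and incubated 72 h at 37 °C. CellTiter-Glo reagent was added at a volume equal to the medium, followed by 3 min shaking and 10 min at room temperature. Luminescence (ATP) was read and normalised to the blank control group.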

BT-474 [2] = test: Potentiation of lapatinib-induced growth inhibition of human BT474 cells assessed as coefficient of drug interaction after 72 hrs by cell titer-glo based luminescence assay; assay type: functional
BT-474 [3] = test: Potentiation of lapatinib-induced growth inhibition of human BT474 cells at 10 uM after 72 hrs by cell titer-glo based luminescence assay; assay type: functional; conditions: BT-474, 72 h, read-out: GI; how it was run: as §1
Homo sapiens [4] = organism: Homo sapiens; test: Inhibition of HSP70 in human BT/LapR1.0 cells assessed as potentiation of 1 uM of lapatinib-induced growth inhibition at 10 uM after 72 hrs by cell titer-glo based luminescence assay; how it was run: as §1
[5] = target: Chaperone protein DnaK (Escherichia coli) (UniProt P0A6Y8); test: Inhibition of Escherichia coli DnaK ATPase activity at 200 uM incubated on shaker for 10 mins followed by 30 mins incubation by malachite green reagent based colorimetric assay
Homo sapiens [6] = organism: Homo sapiens; test: Inhibition of HSP70 in human BT/LapR1.0 cells assessed as potentiation of 1 uM of lapatinib-induced growth inhibition after 72 hrs by measuring coefficient of drug interaction by cell titer-glo based luminescence assay
[7] = Growth inhibition of human BT/LapR1.0 cells at 10 uM after 72 hrs by cell titer-glo based luminescence assay; conditions: read-out: GI; how it was run: as §1

Compound	inhibition at 72 h, 10 µM [1] [%]	Activity (BT-474 [2])	inhibition of growth at 10 µM (BT-474 [3]) [%]	growth inhibition (GI) (Homo sapiens [4]) [%]	inhibition [5] [%]	Activity (Homo sapiens [6])	inhibition at 72 h, 10 µM [7] [%]
COc1cc(/C=C/C(=O)NC(CC(C)C)NC(=S)Nc2ccccn2)cc(OC)c1OC (stereo not drawn)	24.9	<1	87.8	61	< 20	< 1	38.7
Cc1ccccc1NC(=S)NC(CC(C)C)NC(=O)/C=C/c1ccccc1 (stereo not drawn)	9.8	0.84	81.6	23.3	< 20	< 1	12.8
O=C(/C=C/c1ccccc1)NC(NC(=S)Nc1ccccc1)C1CC1 (stereo not drawn)	3.8	<1	81.4	27.8	< 20	< 1	8.7
COc1cc(/C=C/C(=O)NC(CC(C)(C)C)NC(=S)Nc2ccccc2)cc(OC)c1OC (stereo not drawn)	19	0.65	90.9	62.3	44.1	< 1	40.9
COc1cc(/C=C/C(=O)NC(NC(=O)Nc2ccccn2)C(C)C)cc(OC)c1OC (stereo not drawn)	12.4	<1	86.2	57.6	< 20	< 1	18.2
COc1cc(/C=C/C(=O)NC(NC(=S)NC2CCCCC2)C(C)(C)C)cc(OC)c1OC (stereo not drawn)	13.5	0.56	87.3	57.8	35.8	0.86	39.8
CC(C)CC(NC(=O)/C=C/c1ccccc1)NC(=S)NC1CCCCC1 (stereo not drawn)	13.5	0.77	84	33.4	58.4	< 1	19.8
COc1cc(/C=C/C(=O)NC(NC(=S)NC2CCCCC2)C(C)C)cc(OC)c1OC (stereo not drawn)	15.3	0.82	82.2	45.7	< 20	0.8	22.6
COc1cc(/C=C/C(=O)NC(CC(C)C)NC(=S)NC2CCCCC2)cc(OC)c1OC (stereo not drawn)	16.5	0.73	83.4	48.1	46.2	< 1	38.8
CC(C)CC(NC(=O)/C=C/c1ccccc1)NC(=S)Nc1ccccc1 (stereo not drawn)	17.7	0.86	85	36.9	< 20	< 1	13.6
COc1cc(/C=C/C(=O)NC(CC(C)(C)C)NC(=S)Nc2ccccn2)cc(OC)c1OC (stereo not drawn)	25.8	<1	88.5	65.9	< 20	< 1	31.5
COc1cc(/C=C/C(=O)NC(NC(=S)Nc2cccnc2)C2CC2)cc(OC)c1OC (stereo not drawn)	8.6	<1	85.2	55.7	< 20	< 1	12.3
CC(C)(C)CC(NC(=O)/C=C/c1ccccc1)NC(=S)Nc1ccccc1 (stereo not drawn)	11.3	0.79	84.9	53	< 20	< 1	34.6
COc1ccc(NC(=S)NC(NC(=O)/C=C/c2cc(OC)c(OC)c(OC)c2)C(C)C)cc1 (stereo not drawn)	11.5	<1	78.5	23.4	< 20	< 1	15.4
COc1cc(/C=C/C(=O)NC(CC(C)(C)C)NC(=S)Nc2cccnc2)cc(OC)c1OC (stereo not drawn)	22.1	0.81	89.9	59.9	47.1	< 1	19.3
CC(C)C(NC(=O)/C=C/c1ccccc1)NC(=S)Nc1ccccc1 (stereo not drawn)	9.4	<1	82	30	< 20	< 1	11.5

Compound	inhibition at 72 h, 10 µM [1] [%]	Activity (BT-474 [2])	inhibition of growth at 10 µM (BT-474 [3]) [%]	growth inhibition (GI) (Homo sapiens [4]) [%]	inhibition [5] [%]	Activity (Homo sapiens [6])	inhibition at 72 h, 10 µM [7] [%]
COc1cc(/C=C/C(=O)NC(NC(=S)Nc2ccccc2)C(C)(C)C)cc(OC)c1OC (stereo not drawn)	2.2	<1	83.2	48.8	< 20	< 1	2.9
COc1cc(/C=C/C(=O)NC(NC(=S)Nc2ccccn2)C2CC2)cc(OC)c1OC (stereo not drawn)	20.1	<1	87.8	59.6	< 20	< 1	17.4
COc1cc(/C=C/C(=O)NC(CC(C)C)NC(=S)Nc2cccnc2)cc(OC)c1OC (stereo not drawn)	9.2	<1	79.1	54.2	38.5	< 1	10.5
CC(C)C(NC(=O)/C=C/c1ccccc1)NC(=S)NC1CCCCC1 (stereo not drawn)	10.3	<1	80.6	75.8	< 20	< 1	13.3
Cc1ccccc1NC(=S)NC(NC(=O)/C=C/c1ccccc1)C1CC1 (stereo not drawn)	6	<1	78.6	20	65.4	< 1	8.7
COc1cc(/C=C/C(=O)NC(CC(C)C)NC(=S)Nc2ccccc2)cc(OC)c1OC (stereo not drawn)	7.3	<1	76.6	42.2	50.4	< 1	9.4
Cc1ccccc1NC(=S)NC(CC(C)(C)C)NC(=O)/C=C/c1ccccc1 (stereo not drawn)	18.2	0.74	84.2	41	41	0.79	18.9
O=C(/C=C/c1ccccc1)NC(NC(=S)Nc1ccccn1)C1CC1 (stereo not drawn)	2.4	<1	78.8	25.2	< 20	< 1	6
CNC(=S)NC(CC(C)C)NC(=O)/C=C/c1cc(OC)c(OC)c(OC)c1 (stereo not drawn)	10.5	<1	79.8	30.9	< 20	< 1	13
COc1cc(/C=C/C(=O)NC(NC(=O)Nc2ccccc2)C(C)C)cc(OC)c1OC (stereo not drawn)	4.8	<1	79.1	32.8	–	< 1	11.4
COc1cc(/C=C/C(=O)NC(NC(=S)Nc2ccccc2)C2CC2)cc(OC)c1OC (stereo not drawn)	12.2	<1	85.2	56	50.5	< 1	13.7
CC(C)(C)C(NC(=O)/C=C/c1ccccc1)NC(=S)Nc1ccccc1 (stereo not drawn)	9.6	0.85	83.5	33	< 20	< 1	11.4
CC(C)(C)C(NC(=O)/C=C/c1ccccc1)NC(=S)NC1CCCCC1 (stereo not drawn)	13	0.77	85.2	47.2	< 20	< 1	34.3
COc1cc(/C=C/C(=O)NC(NC(=S)Nc2ccccc2C)C(C)(C)C)cc(OC)c1OC (stereo not drawn)	8.2	<1	81.4	30.1	50.5	< 1	9.9
Cc1ccccc1NC(=S)NC(NC(=O)/C=C/c1ccccc1)C(C)(C)C (stereo not drawn)	7	<1	78.7	20.5	< 20	< 1	9.7
COc1cc(/C=C/C(=O)NC(NC(=S)Nc2cccnc2)C(C)(C)C)cc(OC)c1OC (stereo not drawn)	10.3	<1	84.7	56	< 20	< 1	16
